Reference: ChEMBL document CHEMBL2321771, “Inhibition of Ebola Virus Infection: Identification of Niemann-Pick C1 as the Target by Optimization of a Chemical Probe” (ACS Med Chem Lett, 2013)
pIC50: −log10 of the molar value. Activity calls are given as the source filed them. No cut-off for these calls is given here.

Key:
[1] = system: Ebolavirus; assay: Antiviral activity against Ebola virus by cell based luciferase reporter gene assay; type: functional, Ebola virus sp.; conditions: Orthoebolavirus
[2] = molecular target: T1, NPC intracellular cholesterol transporter 1 (Mus musculus) (UniProt O35604); assay: Inhibition of mouse NPC1 interaction to Ebola virus GP expressed in LE/LY membrane of CHO cells by immunoblotting; type: cell-based
T1 sequence (whole entry): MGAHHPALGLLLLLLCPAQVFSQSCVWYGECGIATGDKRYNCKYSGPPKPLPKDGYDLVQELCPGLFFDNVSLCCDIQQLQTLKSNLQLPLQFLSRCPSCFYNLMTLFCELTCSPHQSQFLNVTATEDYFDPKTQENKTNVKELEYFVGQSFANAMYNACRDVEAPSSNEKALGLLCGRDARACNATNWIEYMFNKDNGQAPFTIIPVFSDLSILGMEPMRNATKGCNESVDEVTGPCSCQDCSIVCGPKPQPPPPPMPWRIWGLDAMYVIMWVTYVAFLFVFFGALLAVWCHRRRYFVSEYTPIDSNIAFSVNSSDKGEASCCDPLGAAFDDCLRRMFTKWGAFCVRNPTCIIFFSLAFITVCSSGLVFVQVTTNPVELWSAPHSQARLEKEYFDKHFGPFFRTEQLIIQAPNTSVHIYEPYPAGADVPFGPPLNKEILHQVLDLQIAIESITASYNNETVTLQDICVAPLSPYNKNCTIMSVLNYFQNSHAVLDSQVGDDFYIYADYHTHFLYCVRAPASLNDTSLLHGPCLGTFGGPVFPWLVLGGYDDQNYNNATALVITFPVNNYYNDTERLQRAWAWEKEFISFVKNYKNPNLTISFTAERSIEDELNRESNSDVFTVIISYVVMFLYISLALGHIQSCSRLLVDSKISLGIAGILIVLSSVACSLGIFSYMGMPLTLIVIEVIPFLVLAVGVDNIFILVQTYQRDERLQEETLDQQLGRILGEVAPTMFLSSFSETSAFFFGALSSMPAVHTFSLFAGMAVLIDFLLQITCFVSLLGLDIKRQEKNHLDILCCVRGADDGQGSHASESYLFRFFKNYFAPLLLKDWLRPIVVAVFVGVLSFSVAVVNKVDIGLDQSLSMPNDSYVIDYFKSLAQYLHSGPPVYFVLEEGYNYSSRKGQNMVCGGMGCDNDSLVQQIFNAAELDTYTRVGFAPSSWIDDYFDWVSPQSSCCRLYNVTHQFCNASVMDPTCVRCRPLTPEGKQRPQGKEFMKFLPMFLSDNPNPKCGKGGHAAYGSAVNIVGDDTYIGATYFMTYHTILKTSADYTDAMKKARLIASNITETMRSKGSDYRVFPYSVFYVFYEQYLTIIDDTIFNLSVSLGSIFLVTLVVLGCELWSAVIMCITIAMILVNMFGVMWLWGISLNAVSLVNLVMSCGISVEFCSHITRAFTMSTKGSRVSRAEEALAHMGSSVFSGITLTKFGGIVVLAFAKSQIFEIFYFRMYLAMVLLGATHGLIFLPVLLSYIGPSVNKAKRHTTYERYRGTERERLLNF
How it was run: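 Late endosome/lysosome membranes from NPC1-null CHO cells, or the same cells stably expressing mouse NPC1, were immobilized on ELISA plates. They were incubated with protease-cleaved Ebola GP in the presence of test compound at specified concentrations. After washing off unbound GP, membranes were solubilized in NP40 and bound GP was detected by GP1-antibody immunoblot. Results are representative of six experiments.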

| SMILES | pIC50 [1] | inhibition [2] |
| --- | --- | --- |
| O=C(NCC(=O)N1CCN(Cc2ccccc2)CC1)c1ccccc1 | 4.51 |  |
| O=C(CC12CC3CC(CC(C3)C1)C2)NCC(=O)N1CCN(Cc2cccc(OCc3ccccc3)c2)CC1 | 5.40 |  |
| O=C(CC12CC3CC(CC(C3)C1)C2)NCC(=O)N1CCN(Cc2cccnc2)CC1 | 5.17 |  |
| O=C(CC1CCCCC1)NCC(=O)N1CCN(Cc2ccccc2)CC1 | < 4.40 |  |
| O=C(CC12CC3CC(CC(C3)C1)C2)NCCCC(=O)N1CCN(Cc2ccccc2)CC1 | 4.66 |  |
| O=C(CC12CC3CC(CC(C3)C1)C2)NC(CCC(=O)OCc1ccccc1)C(=O)N1CCN(Cc2ccccc2)CC1 (stereo unspecified) | 5.06 |  |
| O=C(CC12CC3CC(CC(C3)C1)C2)NCC(=O)N1CCN(Cc2cccc3ccccc23)CC1 | 5.47 |  |
| CN(C)C(=O)c1ccc(COc2ccccc2CN2CCN(C(=O)CNC(=O)CC34CC5CC(CC(C5)C3)C4)CC2)cc1 | 5.48 |  |
| O=C(CC12CC3CC(CC(C3)C1)C2)NCC(=O)N1CCN(Cc2ccccc2OCc2ccccc2)CC1 | 5.70 |  |
| COc1cccc(CN2CCN(C(=O)CNC(=O)CC34CC5CC(CC(C5)C3)C4)CC2)c1 | 5.70 |  |
| O=C(NCC(=O)N1CCN(Cc2ccccc2)CC1)C1CCCCC1 | 4.57 |  |
| O=C(CC12CC3CC(CC(C3)C1)C2)NCC(=O)N1CCN(Cc2ccccc2OCc2ccc([N+](=O)[O-])cc2)CC1 | 5.77 |  |
| CC(C)C(NC(=O)CC12CC3CC(CC(C3)C1)C2)C(=O)N1CCN(Cc2ccccc2)CC1 (stereo unspecified) | < 4.40 |  |
| O=C(CC12CC3CC(CC(C3)C1)C2)NCC(=O)N1CCN(Cc2ccccc2OCc2ccc(C(=O)O)cc2)CC1 | 5.40 |  |
| O=C(CC12CC3CC(CC(C3)C1)C2)NCC(=O)N1CCC(Cc2ccccc2)CC1 | 5.89 | Active |
| O=C(CC12CC3CC(CC(C3)C1)C2)NCC(=O)N1CCN(Cc2ccccc2OCc2ccccc2[N+](=O)[O-])CC1 | 5.80 |  |
| COC(=O)c1ccc(CN2CCN(C(=O)CNC(=O)CC34CC5CC(CC(C5)C3)C4)CC2)cc1 | 4.82 |  |
| Cc1ccc(CN2CCN(C(=O)CNC(=O)CC34CC5CC(CC(C5)C3)C4)CC2)cc1 | 5.96 |  |
| O=C(CC12CC3CC(CC(C3)C1)C2)NCC(=O)N1CCN(Cc2ccccc2OCc2ccncc2)CC1 | 6.10 |  |
| O=C(CC12CC3CC(CC(C3)C1)C2)NCC(=O)N1CCN(Cc2ccc(Cl)cc2Cl)CC1 | 5.18 |  |
| Cc1cccc(COc2ccccc2CN2CCN(C(=O)CNC(=O)CC34CC5CC(CC(C5)C3)C4)CC2)c1 | 6.46 |  |
| O=C(CNC(=O)C12CC3CC(CC(C3)C1)C2)N1CCN(Cc2ccccc2)CC1 | 4.54 |  |
| N#Cc1ccc(COc2ccccc2CN2CCN(C(=O)CNC(=O)CC34CC5CC(CC(C5)C3)C4)CC2)cc1 | 5.36 |  |

| SMILES | pIC50 [1] | inhibition [2] |
| --- | --- | --- |
| COc1ccc(CN2CCN(C(=O)CNC(=O)CC34CC5CC(CC(C5)C3)C4)CC2)cc1 | 5.27 |  |
| O=C(CC12CC3CC(CC(C3)C1)C2)NCC(=O)N1CCN(C(c2ccccc2)c2ccccc2)CC1 | < 5.00 |  |
| O=C(CC12CC3CC(CC(C3)C1)C2)NCC(=O)N1CCN(Cc2ccc(Cl)c(Cl)c2)CC1 | 6.12 |  |
| Cc1cc(O)cc(C)c1CN1CCN(C(=O)CNC(=O)CC23CC4CC(CC(C4)C2)C3)CC1 | 5.10 |  |
| O=C(CC12CC3CC(CC(C3)C1)C2)NCC(=O)N1CCN(Cc2ccccc2Br)CC1 | 5.47 |  |
| N#Cc1ccccc1CN1CCN(C(=O)CNC(=O)CC23CC4CC(CC(C4)C2)C3)CC1 | 5.41 |  |
| O=C(CC12CC3CC(CC(C3)C1)C2)NCC(=O)N1CCN(Cc2ccncc2)CC1 | 4.84 |  |
| O=C(CC12CC3CC(CC(C3)C1)C2)NCC(=O)N1CCN(Cc2ccc(C(=O)O)cc2)CC1 | < 4.40 |  |
| O=C(CC12CC3CC(CC(C3)C1)C2)NCC(=O)N1CCN(Cc2ccc(Br)cc2)CC1 | 5.49 |  |
| CN(CC(=O)N1CCN(Cc2ccccc2)CC1)C(=O)CC12CC3CC(CC(C3)C1)C2 | 5.17 |  |
| O=C(CC12CC3CC(CC(C3)C1)C2)NCCC(=O)N1CCN(Cc2ccccc2)CC1 | 4.77 | Active |
| O=C(CC12CC3CC(CC(C3)C1)C2)NCC(=O)N1CCN(C(=O)c2ccccc2)CC1 | 5.52 |  |
| CNC(=O)c1ccc(COc2ccccc2CN2CCN(C(=O)CNC(=O)CC34CC5CC(CC(C5)C3)C4)CC2)cc1 | 5.68 |  |
| O=C(CC12CC3CC(CC(C3)C1)C2)NCC(=O)N1CCN(Cc2ccc(Cl)cc2)CC1 | 5.60 |  |
| O=C(CC12CC3CC(CC(C3)C1)C2)NCC(=O)N1CCN(Cc2cccc(C(=O)O)c2)CC1 | < 4.40 |  |
| O=C(CC12CC3CC(CC(C3)C1)C2)NCC(=O)N1CCN(Cc2ccccc2O)CC1 | 5.54 |  |
| O=C(CC12CC3CC(CC(C3)C1)C2)NCC(=O)N1CCN(Cc2ccccc2OCc2cccnc2)CC1 | 5.68 |  |
| O=C(CC12CC3CC(CC(C3)C1)C2)NCC(=O)N1CCN(Cc2ccccc2OCc2cccc(Br)c2)CC1 | 5.62 |  |
| O=C(CC12CC3CC(CC(C3)C1)C2)NCC(=O)N1CCN(Cc2ccc(O)cc2)CC1 | 5.15 |  |
| COC(=O)c1ccccc1CN1CCN(C(=O)CNC(=O)CC23CC4CC(CC(C4)C2)C3)CC1 | 5.10 |  |
| O=C(Cc1ccccc1)NCC(=O)N1CCN(Cc2ccccc2)CC1 | < 4.40 |  |
| O=C(Cc1ccc(Cl)cc1)NCC(=O)N1CCN(Cc2ccccc2)CC1 | 4.72 |  |
| O=C(CC12CC3CC(CC(C3)C1)C2)NCC(=O)N1CCN(Cc2ccccc2C(=O)O)CC1 | < 4.40 |  |

| SMILES | pIC50 [1] | inhibition [2] |
| --- | --- | --- |
| O=C(CC12CC3CC(CC(C3)C1)C2)NCC(=O)N1CCN(Cc2cc(Br)ccc2O)CC1 | 6.30 |  |
| COC(=O)c1cccc(COc2ccccc2CN2CCN(C(=O)CNC(=O)CC34CC5CC(CC(C5)C3)C4)CC2)c1 | 5.62 |  |
| CC(=O)Nc1ccc(CN2CCN(C(=O)CNC(=O)CC34CC5CC(CC(C5)C3)C4)CC2)cc1 | 5.12 |  |
| O=C(CC12CC3CC(CC(C3)C1)C2)NCC(=O)N1CCN(Cc2ccc3ccccc3c2)CC1 | 5.52 |  |
| O=C(CC12CC3CC(CC(C3)C1)C2)NCC(=O)N1CCN(Cc2cccc(C(F)(F)F)c2)CC1 | 5.59 |  |
| CC(OCc1ccccc1)C(NC(=O)CC12CC3CC(CC(C3)C1)C2)C(=O)N1CCN(Cc2ccccc2)CC1 (stereo unspecified) | 4.54 |  |
| CC(NC(=O)CC12CC3CC(CC(C3)C1)C2)C(=O)N1CCN(Cc2ccccc2)CC1 (stereo unspecified) | < 4.40 |  |
| O=C(CC12CC3CC(CC(C3)C1)C2)NCC(=O)N1CCN(Cc2ccccc2)CC1 | 5.89 | Active |
| COc1cccc(COc2ccccc2CN2CCN(C(=O)CNC(=O)CC34CC5CC(CC(C5)C3)C4)CC2)c1 | 5.72 |  |
| O=C(CC12CC3CC(CC(C3)C1)C2)NCC(=O)N1CCN(Cc2ccccc2Cl)CC1 | 5.49 |  |
| COC(=O)c1cccc(CN2CCN(C(=O)CNC(=O)CC34CC5CC(CC(C5)C3)C4)CC2)c1 | 4.85 |  |
| Cc1cccc(CN2CCN(C(=O)CNC(=O)CC34CC5CC(CC(C5)C3)C4)CC2)c1 | 5.96 |  |
| O=C(CC12CC3CC(CC(C3)C1)C2)NCC(=O)N1CCN(Cc2cccc(Br)c2)CC1 | 6.00 |  |
| N#Cc1ccc(CN2CCN(C(=O)CNC(=O)CC34CC5CC(CC(C5)C3)C4)CC2)cc1 | 5.10 |  |
| O=C(CC12CC3CC(CC(C3)C1)C2)NCC(=O)N1CCN(Cc2ccccc2C(F)(F)F)CC1 | 5.74 |  |
| O=C(CC12CC3CC(CC(C3)C1)C2)NCC(=O)N1CCN(Cc2ccccn2)CC1 | 5.07 |  |
| N#Cc1cccc(CN2CCN(C(=O)CNC(=O)CC34CC5CC(CC(C5)C3)C4)CC2)c1 | 5.92 |  |
| CC(O)C(NC(=O)CC12CC3CC(CC(C3)C1)C2)C(=O)N1CCN(Cc2ccccc2)CC1 (stereo unspecified) | < 4.40 |  |
| COc1ccccc1CN1CCN(C(=O)CNC(=O)CC23CC4CC(CC(C4)C2)C3)CC1 | 5.68 |  |
| CC(C)(C)CC(=O)NCC(=O)N1CCN(Cc2ccccc2)CC1 | < 4.40 |  |
| N#CCC(NC(=O)CC12CC3CC(CC(C3)C1)C2)C(=O)N1CCN(Cc2ccccc2)CC1 (stereo unspecified) | 4.66 |  |
| CC(C)CC(NC(=O)CC12CC3CC(CC(C3)C1)C2)C(=O)N1CCN(Cc2ccccc2)CC1 (stereo unspecified) | 4.54 |  |
